The target in data set [1] is Cytochrome P450 3A4 (Homo sapiens, UniProt P08684). Nature of the data set: Inhibition of human CYP3A4. It is filed as ADME.
The nature of data set [2]: Genotoxicity in micronucleus (unknown origin) by micronucleus assay.
For data set [3], the target named is T1, Diacylglycerol O-acyltransferase 1 (Homo sapiens, UniProt O75907).
T1 sequence (O75907 whole entry): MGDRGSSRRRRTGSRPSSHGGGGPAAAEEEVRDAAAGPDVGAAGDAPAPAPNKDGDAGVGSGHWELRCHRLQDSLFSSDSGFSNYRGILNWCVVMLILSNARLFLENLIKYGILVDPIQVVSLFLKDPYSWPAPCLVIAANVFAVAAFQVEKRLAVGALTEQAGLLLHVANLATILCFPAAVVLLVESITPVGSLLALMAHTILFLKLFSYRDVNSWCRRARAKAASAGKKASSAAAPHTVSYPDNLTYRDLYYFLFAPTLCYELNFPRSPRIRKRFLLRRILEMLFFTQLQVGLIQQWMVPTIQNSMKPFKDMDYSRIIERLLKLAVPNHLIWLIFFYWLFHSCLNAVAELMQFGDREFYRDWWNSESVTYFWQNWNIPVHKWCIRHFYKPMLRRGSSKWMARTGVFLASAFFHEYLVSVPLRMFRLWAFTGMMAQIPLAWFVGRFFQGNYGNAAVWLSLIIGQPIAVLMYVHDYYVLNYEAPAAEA
Nature of the data set: Inhibition of DGAT1 (unknown origin) assessed as effect on incorporation of [1-14C]decanoyl moiety into TG using [1-14C]decanoyl-CoA and 1,2-didecanoyl-sn-glycerol as substrates.

The nature of data set [4]: AUClast in mouse at 5 mg/kg, po. It counts as ADME, organism-based. Further details: dose 5 mg/kg, route oral, time 0 - last. The note with it: in vivo.
Data set [5] has as its system Mus musculus. Description: Effect on incorporation of glycerol-d8 into triolein in wild type mouse by measuring atom percent excess at 200 mg/kg, po dosed 1 hr before of 100 mg/kg, iv glycerol-d8 and measured 30 mins post glycerol-d8 dosing by LC-MS method. It counts as functional, organism-based. Summed up:
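Fed mice (wild type or human MOGAT3 transgenic), studied 8 AM–12 PM. Oral dosing in 0.5% methyl cellulose in saline, alone or with DGAT1 inhibitor (30 mg/kg) and DGAT2 inhibitor (10 mg/kg). After 1 h, 100 mg/kg uniformly labelled D8-glycerol (10 mg/mL in saline) given by tail vein. EDTA plasma taken 30 min later; D5-glycerol enrichment in triolein (18:1/18:1/18:1) measured by LC/MS, reported as mean atom percent excess ± SE.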

Data set [6] has as its target T2, Cytochrome P450 1A2 (Homo sapiens, UniProt P05177).
T2 sequence (P05177 whole entry): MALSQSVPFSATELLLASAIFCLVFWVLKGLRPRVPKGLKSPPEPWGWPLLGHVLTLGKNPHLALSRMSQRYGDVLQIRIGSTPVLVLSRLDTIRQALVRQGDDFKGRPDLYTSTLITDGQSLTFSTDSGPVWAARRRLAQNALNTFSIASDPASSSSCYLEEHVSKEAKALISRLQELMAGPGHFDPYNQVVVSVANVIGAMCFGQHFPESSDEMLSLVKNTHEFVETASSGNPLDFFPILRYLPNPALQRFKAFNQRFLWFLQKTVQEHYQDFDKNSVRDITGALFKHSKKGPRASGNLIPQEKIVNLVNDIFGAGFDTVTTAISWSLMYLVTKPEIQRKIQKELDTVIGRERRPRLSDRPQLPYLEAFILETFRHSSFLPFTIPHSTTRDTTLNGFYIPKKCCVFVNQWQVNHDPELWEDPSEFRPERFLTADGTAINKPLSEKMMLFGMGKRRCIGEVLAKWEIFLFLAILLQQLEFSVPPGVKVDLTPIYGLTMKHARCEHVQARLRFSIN
Nature of the data set: Inhibition of human CYP1A2. It is filed as ADME.

Data set [7] is described as follows: Half life in mouse at 1 mg/kg, iv. The note with it: in vivo. It counts as ADME, organism-based. The method, boiled down:
(§1)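 Single 1 mg/kg intravenous dose in mice; systemic clearance, volume of distribution and effective half-life derived from plasma pharmacokinetics.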

Data set [8] concerns the target T3, Peroxisome proliferator-activated receptor gamma (Homo sapiens, UniProt P37231).
T3 sequence (P37231 whole entry): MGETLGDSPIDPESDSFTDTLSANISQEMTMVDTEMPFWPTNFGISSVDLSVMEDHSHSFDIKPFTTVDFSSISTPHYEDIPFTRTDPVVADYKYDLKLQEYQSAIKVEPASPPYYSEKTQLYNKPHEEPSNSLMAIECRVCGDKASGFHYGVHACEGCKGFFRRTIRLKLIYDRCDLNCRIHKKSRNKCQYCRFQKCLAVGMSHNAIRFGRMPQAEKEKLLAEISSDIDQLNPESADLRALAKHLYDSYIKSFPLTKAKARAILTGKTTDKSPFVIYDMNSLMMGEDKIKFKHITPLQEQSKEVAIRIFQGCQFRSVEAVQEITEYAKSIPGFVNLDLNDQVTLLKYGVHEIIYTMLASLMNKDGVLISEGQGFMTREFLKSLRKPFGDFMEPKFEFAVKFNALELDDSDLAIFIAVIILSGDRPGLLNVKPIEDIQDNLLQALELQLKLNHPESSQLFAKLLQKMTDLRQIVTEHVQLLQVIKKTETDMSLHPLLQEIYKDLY
Nature of the data set: Inhibition of PPARgamma (unknown origin).

Data set [9] is described as follows: Lipophilicity, logD of the compound at pH 7.4. It counts as physicochemical. The note with it: buffer. Summed up:
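Shake-flask octanol:water partition at pH 7.4, with MS analysis of samples.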

Data set [10] can be described thus: Systemic clearance in mouse at 1 mg/kg, iv. It is filed as ADME, organism-based. The note with it: in vivo. The method, boiled down:
as §1

Data set [11] addresses Cytochrome P450 2D6 (Homo sapiens, UniProt P10635). Nature of the data set: Inhibition of human CYP2D6. It is filed as ADME.
Data set [12] concerns the target Voltage-gated inwardly rectifying potassium channel KCNH2 (Homo sapiens, UniProt Q12809). Nature of the data set: Inhibition of human ERG.
Data set [13] in a line: Volume of distribution in mouse at 1 mg/kg, iv. It is filed as ADME, organism-based. The note with it: in vivo. Summed up: as §1
Data set [14] concerns Mus musculus. Description: In-vivo inhibition of MGAT3-mediated TAG synthesis in human MGAT3 transgenic mouse assessed as reduction in incorporation of glycerol-d8 in to triolein expressed as atom percent excess at 200 mg/kg, po dosed 1 hr before of 100 mg/kg, iv glycerol-d8 and measured 30 mins post glycerol-d8 dosing and co-treated with 30 mg/kg for DGAT1 inhibitor-12 and 10 mg/kg for DGAT2 inhibitor-13 by LC-MS method. It counts as functional, organism-based. The method, boiled down:
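Fed mice (wild type or human MOGAT3 transgenic) were studied between 8 AM and 12 PM. Inhibitors were given orally in 0.5% methyl cellulose in saline. After 1 h, D8-glycerol (10 mg/mL in saline) was injected into the tail vein. Blood was taken into EDTA 30 min later and plasma lipids extracted. D5-glycerol in triolein (18:1/18:1/18:1) was measured by LC/MS as atom percent excess, mean ± SE.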

Results on one compound are retold here after ChEMBL document CHEMBL3612040, “Discovery of Selective Small Molecule Inhibitors of Monoacylglycerol Acyltransferase 3” (J Med Chem, 2015).

The source made the active and inactive calls. No cut-off for these calls is given here. Where only a bound is given, the exact number is not on record here.

Chain of Cytochrome P450 2D6 (P10635 whole entry): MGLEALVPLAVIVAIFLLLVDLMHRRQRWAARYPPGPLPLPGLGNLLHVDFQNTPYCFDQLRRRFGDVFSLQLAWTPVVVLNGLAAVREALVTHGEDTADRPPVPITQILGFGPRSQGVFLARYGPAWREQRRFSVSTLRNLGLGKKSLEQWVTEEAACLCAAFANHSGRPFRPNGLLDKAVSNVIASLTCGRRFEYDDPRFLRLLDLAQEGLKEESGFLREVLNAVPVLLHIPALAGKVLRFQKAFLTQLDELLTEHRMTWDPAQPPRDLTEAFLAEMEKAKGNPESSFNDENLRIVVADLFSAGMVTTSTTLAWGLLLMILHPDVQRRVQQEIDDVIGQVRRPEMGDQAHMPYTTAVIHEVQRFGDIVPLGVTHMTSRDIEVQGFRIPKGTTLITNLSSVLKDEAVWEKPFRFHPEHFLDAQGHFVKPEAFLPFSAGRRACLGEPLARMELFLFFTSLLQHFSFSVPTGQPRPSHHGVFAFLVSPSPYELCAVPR
Chain of Voltage-gated inwardly rectifying potassium channel KCNH2 (Q12809 whole entry): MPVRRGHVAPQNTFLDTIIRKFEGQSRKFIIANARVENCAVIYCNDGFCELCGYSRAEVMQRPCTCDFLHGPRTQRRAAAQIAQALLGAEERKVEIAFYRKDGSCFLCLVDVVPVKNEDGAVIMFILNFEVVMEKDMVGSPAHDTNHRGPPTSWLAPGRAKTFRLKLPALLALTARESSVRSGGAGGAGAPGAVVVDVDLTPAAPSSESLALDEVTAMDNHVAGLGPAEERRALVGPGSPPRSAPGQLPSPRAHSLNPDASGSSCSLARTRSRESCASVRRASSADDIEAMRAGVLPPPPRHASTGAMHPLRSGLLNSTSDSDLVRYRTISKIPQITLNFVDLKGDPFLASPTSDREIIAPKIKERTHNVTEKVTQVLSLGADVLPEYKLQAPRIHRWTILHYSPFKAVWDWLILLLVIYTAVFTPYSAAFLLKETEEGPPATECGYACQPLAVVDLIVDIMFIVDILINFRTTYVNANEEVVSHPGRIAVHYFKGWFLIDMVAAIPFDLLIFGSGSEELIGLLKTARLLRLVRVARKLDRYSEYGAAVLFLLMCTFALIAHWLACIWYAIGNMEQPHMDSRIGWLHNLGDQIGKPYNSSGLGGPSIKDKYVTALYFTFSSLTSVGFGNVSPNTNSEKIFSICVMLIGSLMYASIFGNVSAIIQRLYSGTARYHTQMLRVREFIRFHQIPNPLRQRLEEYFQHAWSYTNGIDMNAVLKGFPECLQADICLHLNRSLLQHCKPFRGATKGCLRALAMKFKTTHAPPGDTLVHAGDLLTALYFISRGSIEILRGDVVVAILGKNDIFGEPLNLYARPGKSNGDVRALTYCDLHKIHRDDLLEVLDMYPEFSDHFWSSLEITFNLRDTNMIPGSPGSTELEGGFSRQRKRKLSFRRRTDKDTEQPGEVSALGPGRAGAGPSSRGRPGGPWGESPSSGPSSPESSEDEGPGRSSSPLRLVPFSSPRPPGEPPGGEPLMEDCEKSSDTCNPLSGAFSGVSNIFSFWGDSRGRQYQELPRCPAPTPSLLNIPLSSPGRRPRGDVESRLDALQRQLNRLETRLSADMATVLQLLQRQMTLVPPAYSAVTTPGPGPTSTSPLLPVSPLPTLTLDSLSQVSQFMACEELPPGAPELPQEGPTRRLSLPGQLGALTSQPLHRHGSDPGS
Chain of Cytochrome P450 3A4 (P08684 whole entry): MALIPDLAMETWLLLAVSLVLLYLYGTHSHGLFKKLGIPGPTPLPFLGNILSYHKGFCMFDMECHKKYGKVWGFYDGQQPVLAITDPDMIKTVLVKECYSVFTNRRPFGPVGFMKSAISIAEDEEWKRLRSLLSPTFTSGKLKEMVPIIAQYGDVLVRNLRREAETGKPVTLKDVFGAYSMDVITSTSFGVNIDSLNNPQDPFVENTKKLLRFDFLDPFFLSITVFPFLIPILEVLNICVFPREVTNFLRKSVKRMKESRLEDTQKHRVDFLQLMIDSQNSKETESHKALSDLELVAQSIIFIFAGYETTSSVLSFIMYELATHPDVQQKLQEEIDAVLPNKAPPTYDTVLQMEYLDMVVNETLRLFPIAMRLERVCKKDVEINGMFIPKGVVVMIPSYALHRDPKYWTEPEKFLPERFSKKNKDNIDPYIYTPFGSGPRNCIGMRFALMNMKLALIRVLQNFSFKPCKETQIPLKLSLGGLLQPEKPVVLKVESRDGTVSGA

In the case of `COc1cccc(CC(=O)N2Cc3ccc(S(=O)(=O)Nc4cnn(C5CCC5)n4)cc3C2)c1`, the “inhibition (INH)” value in data set [1], in data set [6], in data set [11] and in [12] was “Not Active” throughout. In addition, the Activity result in [2] is reported as “Non-toxic”. The figures for the concentration for half-maximal inhibition (IC50) in [3] and in data set [8] were greater than 50 µM and 4 µM, respectively. In [4], this compound came in with an AUC(0-t) of 27000 ng·h/mL. Moreover, the outcome in data set [5] was inactive. Moreover, in data set [7], the half-life is 1.4 h. The compound further came in with a logD in data set [9] of 1.7. The compound further registered a clearance in data set [10] of 1.4 mL/min/kg. The compound further returned a Vd in data set [13] of 0.17 L/kg. In addition, in data set [14], the inhibition result was “Active”.

In general, IC50 refers to the concentration at which inhibition is half-maximal. Usually AUC(0-t) stands for exposure summed from dosing to a finite time, without extrapolation to infinity. The term half-life denotes the time in which the quantity being followed falls by half. Read a high half-life as slow decline. Usually logD stands for lipophilicity at a set pH, counting ionised and neutral species. By clearance is commonly meant a measure of how efficiently the substance is removed, as volume per time. The Vd is a proportionality between amount in the body and measured concentration, not a real space.
